{
  "source": "ChEMBL document CHEMBL1121830",
  "about": "“Inhibitors of polyamine biosynthesis. 9. Effects of S-adenosyl-L-methionine analogues on mammalian aminopropyltransferases in vitro and polyamine biosynthesis in transformed lymphocytes” (1981)",
  "key": {"[1]": {"organism": "Mus musculus", "experiment": "Effect of the addition of stimulated spermidine on the intracellular concentration in concanavalin A stimulated lymphocytes in the absence of compound at 48 hours"}, "[2]": {"molecular_target": "T1, Spermidine synthase (Rattus norvegicus) (UniProt Q99MI5)", "T1 sequence (whole entry)": "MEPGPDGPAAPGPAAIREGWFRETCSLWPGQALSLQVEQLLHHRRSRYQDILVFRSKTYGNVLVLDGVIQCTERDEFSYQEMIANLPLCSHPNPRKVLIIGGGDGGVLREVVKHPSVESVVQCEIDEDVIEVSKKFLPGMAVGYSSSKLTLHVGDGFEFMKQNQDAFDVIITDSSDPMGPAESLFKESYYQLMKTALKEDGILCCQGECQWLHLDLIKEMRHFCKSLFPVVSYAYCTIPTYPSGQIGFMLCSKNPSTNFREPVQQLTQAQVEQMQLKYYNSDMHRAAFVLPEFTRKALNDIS", "experiment": "Substrate activity for the Bovine brain spermidine synthase product formation", "conditions": "Bos taurus; target entry is the homologue from another species"}, "[3]": {"organism": "Mus musculus", "experiment": "Effect of the addition of stimulated spermine on the intracellular concentration in concanavalin A stimulated lymphocytes in the absence of compound at 24 hours"}, "[4]": {"organism": "Mus musculus", "experiment": "Effect of the addition of stimulated spermidine on the intracellular concentration in concanavalin A stimulated lymphocytes in the presence of compound (0.5 mM) at 24 hours"}, "[5]": {"organism": "Mus musculus", "experiment": "Effect on putrescine polyamine accumulation in concanavalin A stimulated lymphocytes at 0.02 mM"}, "[6]": {"organism": "Mus musculus", "experiment": "Effect of the addition of stimulated spermidine on the intracellular concentration in concanavalin A stimulated lymphocytes in the presence of spermidine (50 uM) at 48 hours"}, "[7]": {"tested_on": "spermine synthase (Bos taurus)", "experiment": "Compound was tested for its effect on Bovine brain spermine synthase at 0.4 mM"}, "[8]": {"tested_on": "spermine synthase (Rattus norvegicus)", "experiment": "Compound was tested for its effect on rat prostatic spermine synthase at 0.1 mM"}, "[9]": {"molecular_target": "T1, Spermidine synthase (Rattus norvegicus)", "experiment": "Substrate activity for Prostatic spermidine synthase product formation in rat", "outline": "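Substrate test: 0.13 mM S-methyladenosylhomocysteamine or analogue with 0.6 mM [14C]putrescine (spermidine synthase) or [14C]spermidine (spermine synthase). Enzyme was 1.57 mg rat ventral prostate soluble supernatant protein or 0.09 mg enzyme purified 30-fold from bovine brain soluble fraction. Incubated 20 min at 37 °C, stopped with perchloric acid, and labelled polyamines measured by paper electrophoresis.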"}, "[10]": {"organism": "Mus musculus", "experiment": "Effect on spermidine polyamine accumulation in concanavalin A stimulated lymphocytes at 0.05 mM"}, "[11]": {"organism": "Mus musculus", "experiment": "Effect on putrescine polyamine accumulation in concanavalin A stimulated lymphocytes at 0.50 mM"}, "[12]": {"organism": "Mus musculus", "experiment": "Effect on spermidine polyamine accumulation in concanavalin A stimulated lymphocytes at 0.02 mM"}, "[13]": {"organism": "Mus musculus", "experiment": "Effect on putrescine polyamine accumulation in concanavalin A stimulated lymphocytes at 0.10 mM"}, "[14]": {"organism": "Mus musculus", "experiment": "Effect on spermidine polyamine accumulation in concanavalin A stimulated lymphocytes at 0.10 mM"}, "[15]": {"organism": "Mus musculus", "experiment": "Effect of the addition of stimulated spermidine on the intracellular concentration in concanavalin A stimulated lymphocytes in the presence of spermine (50 uM) at 48 hours"}, "[16]": {"tested_on": "spermine synthase (Bos taurus)", "experiment": "Compound was tested for its effect on Bovine brain spermine synthase at 0.01 mM"}, "[17]": {"organism": "Mus musculus", "experiment": "Effect of the addition of stimulated spermidine on the intracellular concentration in concanavalin A stimulated lymphocytes in the presence of compound (0.5 mM) and putrescine (50 uM) at 48 hours"}, "[18]": {"tested_on": "spermine synthase (Bos taurus)", "experiment": "Compound was tested for its effect on Bovine brain spermine synthase at 0.1 mM"}, "[19]": {"organism": "Mus musculus", "experiment": "Effect on putrescine polyamine accumulation in concanavalin A stimulated lymphocytes at 0.35 mM"}, "[20]": {"organism": "Mus musculus", "experiment": "Effect on putrescine polyamine accumulation in concanavalin A stimulated lymphocytes at 0.05 mM"}, "[21]": {"organism": "Mus musculus", "experiment": "Effect of the addition of stimulated spermidine on the intracellular concentration in concanavalin A stimulated lymphocytes in the presence of compound (0.5 mM) at 48 hours"}, "[22]": {"tested_on": "Spermine synthase (Rattus norvegicus)", "experiment": "Substrate activity for Prostatic spermine synthase product formation in rat"}, "[23]": {"organism": "Mus musculus", "experiment": "Effect on putrescine polyamine accumulation in concanavalin A stimulated lymphocytes at 0.20 mM"}, "[24]": {"organism": "Mus musculus", "experiment": "Effect of the addition of stimulated putrescine on the intracellular concentration in concanavalin A stimulated lymphocytes in the absence of compound at 48 hours"}, "[25]": {"organism": "Mus musculus", "experiment": "Effect of the addition of stimulated spermidine on the intracellular concentration in concanavalin A stimulated lymphocytes in the presence of compound (0.5 mM) and spermine (50 uM) at 48 hours"}, "[26]": {"tested_on": "spermine synthase (Bos taurus)", "experiment": "Compound was tested for its effect on Bovine brain spermine synthase at 1.0 mM"}, "[27]": {"organism": "Mus musculus", "experiment": "Effect of the addition of stimulated spermine on the intracellular concentration in concanavalin A stimulated lymphocytes in the absence of compound at 48 hours"}, "[28]": {"molecular_target": "T1, Spermidine synthase (Rattus norvegicus)", "experiment": "Compound was tested for its effect on rat prostatic spermidine synthase at 0.1 mM", "outline": "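Rat prostate spermidine synthase preparation with 20 μM 14C-S-methyladenosylhomocysteamine and 1 mM putrescine, inhibitor at 0.1 mM. Incubation at 37 °C for 15 min; radiolabelled spermidine formed was measured.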"}, "[29]": {"organism": "Mus musculus", "experiment": "Effect of the addition of stimulated spermidine on the intracellular concentration in concanavalin A stimulated lymphocytes in the presence of compound (0.5 mM) and spermidine (50 uM) at 48 hours"}, "[30]": {"organism": "Mus musculus", "experiment": "Effect of the addition of stimulated spermine (50 uM) on the intracellular concentration in concanavalin A stimulated lymphocytes in the absence of compound at 48 hours"}},
  "data": [
    {"smiles": "CC(N)CC[S+](C)C[C@H]1O[C@@H](n2cnc3c(N)ncnc32)[C@H](O)[C@@H]1O.[I-]", "note": "(stereo not given in full)", "values": [
      {"measurement": "Polyamine", "setting": "[1]", "value": 90.5, "unit": "pmol/g"},
      {"measurement": "Activity", "setting": "[2]", "value": 25, "unit": "pmol/min"},
      {"measurement": "Polyamine", "setting": "[3]", "value": 38.6, "unit": "pmol/g"},
      {"measurement": "Polyamine", "setting": "[4]", "value": 17.5, "unit": "pmol/g"},
      {"measurement": "Level", "setting": "[5]", "value": 17.8, "unit": "pmol/g DNA"},
      {"measurement": "Polyamine", "setting": "[6]", "value": 157, "unit": "pmol/g"},
      {"measurement": "Activity", "setting": "[7]", "value": 58, "unit": "%"},
      {"measurement": "Activity", "setting": "[8]", "value": 66, "unit": "%"},
      {"measurement": "Activity", "setting": "[9]", "value": 56, "unit": "pmol/min"},
      {"measurement": "Level", "setting": "[10]", "value": 39.8, "unit": "pmol/g DNA"},
      {"measurement": "Level", "setting": "[11]", "value": 3.5, "unit": "pmol/g DNA"},
      {"measurement": "Level", "setting": "[12]", "value": 67.3, "unit": "pmol/g DNA"},
      {"measurement": "Level", "setting": "[13]", "value": 8.9, "unit": "pmol/g DNA"},
      {"measurement": "Level", "setting": "[14]", "value": 38.7, "unit": "pmol/g DNA"},
      {"measurement": "Polyamine", "setting": "[15]", "value": 38.2, "unit": "pmol/g"},
      {"measurement": "Activity", "setting": "[16]", "value": 102, "unit": "%"},
      {"measurement": "Polyamine", "setting": "[17]", "value": 21.7, "unit": "pmol/g"},
      {"measurement": "Activity", "setting": "[18]", "value": 88, "unit": "%"},
      {"measurement": "Level", "setting": "[19]", "value": 4.2, "unit": "pmol/g DNA"},
      {"measurement": "Level", "setting": "[20]", "value": 11, "unit": "pmol/g DNA"},
      {"measurement": "Polyamine", "setting": "[21]", "value": 19.3, "unit": "pmol/g"},
      {"measurement": "Activity", "setting": "[22]", "value": 0, "unit": "%"},
      {"measurement": "Level", "setting": "[23]", "value": 6.8, "unit": "pmol/g DNA"},
      {"measurement": "Polyamine", "setting": "[24]", "value": 13.3, "unit": "pmol/g"},
      {"measurement": "Polyamine", "setting": "[25]", "value": 20, "unit": "pM/g"},
      {"measurement": "Activity", "setting": "[26]", "value": 23, "unit": "%"},
      {"measurement": "Polyamine", "setting": "[27]", "value": 59.8, "unit": "pmol/g"},
      {"measurement": "Activity", "setting": "[28]", "value": 76, "unit": "%"},
      {"measurement": "Polyamine", "setting": "[29]", "value": 26.2, "unit": "pmol/g"},
      {"measurement": "Polyamine", "setting": "[30]", "value": 98.2, "unit": "pM/g"}
    ]}
  ]
}
